# According to ChEMBL document CHEMBL2177098, “Synthesis and evaluation of novel ¹⁸F labeled 2-pyridinylbenzoxazole and 2-pyridinylbenzothiazole derivatives as ligands for positron emission tomography (PET) imaging of β-amyloid plaques” (J Med Chem, 2012):
# Experiments:
# [1] = Chemical stability of the compound in saline solution after 6 hrs; assay type: physicochemical; conditions: buffer
# Procedure, shortened: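 Tracer kept in saline solution at room temperature, and stability followed during storage for up to 6 h.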
# Lung [2] = test: Drug uptake in ICR mouse lung at 370 kBq/100 ul, iv at 2 mins by gamma-counting analysis; assay type: ADME, organism-based; conditions: in vivo
# Procedure, shortened: (§1)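 Male ICR mice (5 weeks, about 20 g) got 18F tracer in saline (370 KBq per 100 μL) via tail vein; n = 5 per time point, killed at 2, 10, 30, 60 min. Organs weighed and γ-counted; percent dose per gram wet tissue from comparison with diluted injectate aliquots.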
# Spleen [3] = test: Drug uptake in ICR mouse spleen at 370 kBq/100 ul, iv at 2 mins by gamma-counting analysis; assay type: ADME, organism-based; conditions: in vivo; procedure, shortened: as §1
# Heart [4] = test: Drug uptake in ICR mouse heart at 370 kBq/100 ul, iv at 10 mins by gamma-counting analysis; assay type: ADME, organism-based; conditions: in vivo; procedure, shortened: as §1
# Bone [5] = test: Drug uptake in ICR mouse bone at 370 kBq/100 ul, iv at 2 mins by gamma-counting analysis; assay type: ADME, organism-based, Bone element; conditions: in vivo; procedure, shortened: as §1
# Intestine [6] = test: Drug uptake in ICR mouse intestine assessed per organ at 370 kBq/100 ul, iv at 2 mins by gamma-counting analysis; assay type: ADME, organism-based; conditions: in vivo
# Procedure, shortened: (§2)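 Male ICR mice (5 weeks, about 20 g) got 18F tracer in saline (370 KBq per 100 μL) via tail vein; n = 5 per time point, killed at 2, 10, 30, 60 min. Organs removed and γ-counted against diluted injectate; expressed as % injected dose per organ.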
# Heart [7] = test: Drug uptake in ICR mouse heart at 370 kBq/100 ul, iv at 30 mins by gamma-counting analysis; assay type: ADME, organism-based; conditions: in vivo, 0.5 h; procedure, shortened: as §1
# Brain [8] = test: Drug uptake in ICR mouse brain at 370 kBq/100 ul, iv at 10 mins by gamma-counting analysis; assay type: ADME, organism-based; conditions: in vivo; procedure, shortened: as §1
# Liver [9] = test: Drug uptake in ICR mouse liver at 370 kBq/100 ul, iv at 60 mins by gamma-counting analysis; assay type: ADME, organism-based; conditions: in vivo, 1 h; procedure, shortened: as §1
# Liver [10] = test: Drug uptake in ICR mouse liver at 370 kBq/100 ul, iv at 30 mins by gamma-counting analysis; assay type: ADME, organism-based; conditions: in vivo, 0.5 h; procedure, shortened: as §1
# Blood [11] = test: Drug uptake in ICR mouse blood at 370 kBq/100 ul, iv at 60 mins by gamma-counting analysis; assay type: ADME, organism-based; conditions: in vivo, 1 h; procedure, shortened: as §1
# Liver [12] = test: Drug uptake in ICR mouse liver at 370 kBq/100 ul, iv at 2 mins by gamma-counting analysis; assay type: ADME, organism-based; conditions: in vivo; procedure, shortened: as §1
# Liver [13] = test: Drug uptake in ICR mouse liver at 370 kBq/100 ul, iv at 10 mins by gamma-counting analysis; assay type: ADME, organism-based; conditions: in vivo; procedure, shortened: as §1
# Brain [14] = test: Drug uptake in wild type C57BL6 mouse brain at 19.2 MBq, iv after 30 mins by autoradiographic analysis; assay type: ADME, organism-based; conditions: in vivo, 0.5 h
# Lung [15] = test: Drug uptake in ICR mouse lung at 370 kBq/100 ul, iv at 30 mins by gamma-counting analysis; assay type: ADME, organism-based; conditions: in vivo, 0.5 h; procedure, shortened: as §1
# Kidney [16] = test: Drug uptake in ICR mouse kidney at 370 kBq/100 ul, iv at 10 mins by gamma-counting analysis; assay type: ADME, organism-based; conditions: in vivo; procedure, shortened: as §1
# Kidney [17] = test: Drug uptake in ICR mouse kidney at 370 kBq/100 ul, iv at 60 mins by gamma-counting analysis; assay type: ADME, organism-based; conditions: in vivo, 1 h; procedure, shortened: as §1
# Brain [18] = test: Drug uptake in ICR mouse brain at 370 kBq/100 ul, iv at 60 mins by gamma-counting analysis; assay type: ADME, organism-based; conditions: in vivo, 1 h; procedure, shortened: as §1
# Stomach = test: Drug uptake in ICR mouse stomach assessed per organ at 370 kBq/100 ul, iv at 60 mins by gamma-counting analysis; assay type: ADME, organism-based; conditions: in vivo, 1 h
# Procedure, shortened: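 Normal male ICR mice (5 weeks, about 20 g) received the ¹⁸F tracer in saline (370 KBq per 100 μL) by tail-vein injection. Groups of n = 5 were killed at 2, 10, 30 and 60 min. Organs were removed, weighed and γ-counted against diluted aliquots of the injectate, giving % dose per gram. Stomach and intestine were expressed per organ. The brain ratio is 2 min/60 min uptake. Values are mean ± SD.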
# Heart [19] = test: Drug uptake in ICR mouse heart at 370 kBq/100 ul, iv at 2 mins by gamma-counting analysis; assay type: ADME, organism-based; conditions: in vivo; procedure, shortened: as §1
# Heart [20] = test: Drug uptake in ICR mouse heart at 370 kBq/100 ul, iv at 60 mins by gamma-counting analysis; assay type: ADME, organism-based; conditions: in vivo, 1 h; procedure, shortened: as §1
# Brain [21] = test: Drug uptake in wild type C57BL6 mouse brain at 370 KBq/100 ul after 1 hr by autoradiographic analysis; assay type: ADME, tissue-based; conditions: in vitro
# Procedure, shortened: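 Paraffin brain sections from 12-month-old male control C57BL6 mice were deparaffinized through xylene and graded ethanol, then held in PBS (0.2 M, pH 7.4) for 30 min. They were incubated with the ¹⁸F tracer (370 KBq per 100 μL) for 1 h at room temperature. Sections were washed in 40% EtOH, rinsed with water for 1 min, dried, and exposed to a phosphor plate for 2 h. The same sections were then stained with thioflavin S.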
# Intestine [22] = test: Drug uptake in ICR mouse intestine assessed per organ at 370 kBq/100 ul, iv at 30 mins by gamma-counting analysis; assay type: ADME, organism-based; conditions: in vivo, 0.5 h; procedure, shortened: as §2
# Intestine [23] = test: Drug uptake in ICR mouse intestine assessed per organ at 370 kBq/100 ul, iv at 10 mins by gamma-counting analysis; assay type: ADME, organism-based; conditions: in vivo; procedure, shortened: as §2
# Lung [24] = test: Drug uptake in ICR mouse lung at 370 kBq/100 ul, iv at 60 mins by gamma-counting analysis; assay type: ADME, organism-based; conditions: in vivo, 1 h; procedure, shortened: as §1
# Bone [25] = test: Drug uptake in ICR mouse bone at 370 kBq/100 ul, iv at 10 mins by gamma-counting analysis; assay type: ADME, organism-based, Bone element; conditions: in vivo; procedure, shortened: as §1
# Spleen [26] = test: Drug uptake in ICR mouse spleen at 370 kBq/100 ul, iv at 10 mins by gamma-counting analysis; assay type: ADME, organism-based; conditions: in vivo; procedure, shortened: as §1
# Blood [27] = test: Drug uptake in ICR mouse blood at 370 kBq/100 ul, iv at 2 mins by gamma-counting analysis; assay type: ADME, organism-based; conditions: in vivo; procedure, shortened: as §1
# Brain [28] = test: Drug uptake in healthy human brain at 370 KBq/100 ul after 1 hr by autoradiographic analysis; assay type: ADME, tissue-based; conditions: in vitro
# Blood [29] = test: Drug uptake in ICR mouse blood at 370 kBq/100 ul, iv at 30 mins by gamma-counting analysis; assay type: ADME, organism-based; conditions: in vivo, 0.5 h; procedure, shortened: as §1
# Lung [30] = test: Drug uptake in ICR mouse lung at 370 kBq/100 ul, iv at 10 mins by gamma-counting analysis; assay type: ADME, organism-based; conditions: in vivo; procedure, shortened: as §1
# Bone [31] = test: Drug uptake in ICR mouse bone at 370 kBq/100 ul, iv at 30 mins by gamma-counting analysis; assay type: ADME, organism-based, Bone element; conditions: in vivo, 0.5 h; procedure, shortened: as §1
# Spleen [32] = test: Drug uptake in ICR mouse spleen at 370 kBq/100 ul, iv at 60 mins by gamma-counting analysis; assay type: ADME, organism-based; conditions: in vivo, 1 h; procedure, shortened: as §1
# [33] = Displacement of [125I]-IMPY from amyloid beta (1 to 42) fibrils after 2 hrs by gamma-counting analysis
# Procedure, shortened: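 Competition binding with aggregated Aβ1-42 fibrils and [125I]IMPY (60000−100000 cpm/100 μL) in 0.05% BSA (1 mL total); inhibitors 10⁻⁴−10^−8.5 M in ethanol. Incubated 37 °C for 2 h, then GF/B vacuum filtration with PBS (0.02 M, pH 7.4) washes and γ counting. Three repeats; IC50 converted to Ki by Cheng−Prusoff.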
# Brain [34] = test: Drug uptake in ICR mouse brain at 370 kBq/100 ul, iv at 2 mins by gamma-counting analysis; assay type: ADME, organism-based; conditions: in vivo; procedure, shortened: as §1
# Kidney [35] = test: Drug uptake in ICR mouse kidney at 370 kBq/100 ul, iv at 2 mins by gamma-counting analysis; assay type: ADME, organism-based; conditions: in vivo; procedure, shortened: as §1
structure (smiles),measurement,setting,value
CNc1ccc(-c2nc3cc(OCC[18F])ccc3o2)cn1,Stability,[1],Stable
same,Drug uptake,Lung [2],4.14 % ID/g
same,Drug uptake,Spleen [3],3.32 % ID/g
same,Drug uptake,Heart [4],2.34 % ID/g
same,Drug uptake,Bone [5],1.18 % ID/g
same,Drug uptake,Intestine [6],9.87 %ID
same,Drug uptake,Heart [7],1.84 % ID/g
same,Drug uptake,Brain [8],2.24 % ID/g
same,Drug uptake,Liver [9],2.64 % ID/g
same,Drug uptake,Liver [10],3.95 % ID/g
same,Drug uptake,Blood [11],3.2 % ID/g
same,Drug uptake,Liver [12],10.48 % ID/g
same,Drug uptake,Liver [13],8.5 % ID/g
same,Drug uptake,Brain [14],Not Active
same,Drug uptake,Lung [15],2.29 % ID/g
same,Drug uptake,Kidney [16],3.52 % ID/g
same,Drug uptake,Kidney [17],3.04 % ID/g
same,Drug uptake,Brain [18],1.55 % ID/g
same,Drug uptake,Stomach,3.89 %ID
same,Drug uptake,Heart [19],4.66 % ID/g
same,Drug uptake,Heart [20],2.05 % ID/g
same,Drug uptake,Brain [21],Not Active
same,Drug uptake,Intestine [22],33.66 %ID
same,Drug uptake,Intestine [23],19.61 %ID
same,Drug uptake,Lung [24],2.57 % ID/g
same,Drug uptake,Bone [25],1.11 % ID/g
same,Drug uptake,Spleen [26],2.13 % ID/g
same,Drug uptake,Blood [27],3.36 % ID/g
same,Drug uptake,Brain [28],Not Active
same,Drug uptake,Blood [29],2.55 % ID/g
same,Drug uptake,Lung [30],2.8 % ID/g
same,Drug uptake,Bone [31],2.34 % ID/g
same,Drug uptake,Spleen [32],1.64 % ID/g
same,Ki,[33],8 nM
same,Drug uptake,Brain [34],7.23 % ID/g
same,Drug uptake,Kidney [35],7.45 % ID/g
